ChEMBL document CHEMBL1154162, “Synthesis and structure-activity relationships of 2-(1,4'-bipiperidin-1'-yl)thiazolopyridine as H3 receptor antagonists” (Bioorg Med Chem Lett, 2009)
Blank lines part the entries; values can stand above or below the compound they belong to.

How the values were obtained:
Histamine H3 receptor [1] = target: Histamine H3 receptor (Homo sapiens, UniProt Q9Y5N1); assay: Displacement of [3H]N-alpha-methylhistamine from human recombinant histamine H3 receptor expressed in HEK293 cells; type: cell-based
in vivo [2] = details: rat, plasma, po, 10 mg/kg
Histamine H3 receptor [3] = target: Histamine H3 receptor (Mus musculus, UniProt P58406); assay: Displacement of [3H]N-alpha-methylhistamine from mouse brain histamine H3 receptor
Mus musculus [4] = assay: Ex vivo displacement of [3H]N-alpha-methylhistamine from histamine H3 receptor in ICR mouse at 10 mg/kg, po by receptor occupancy assay relative to control; type: functional
Method in brief: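 ICR mice dosed orally at 10 mg/kg. Cortex dissected 4 h after dosing and homogenized in ice-cold 50 mM Na2HPO4–KH2PO4 buffer pH 6.8, then frozen at −80 °C for at least 12 h. Protein measured by BCA. Incubation 30 min at room temperature, in quadruplicate. Stopped by filtration on PEI-presoaked GF/B plates and counted. Specific binding calculated as total minus nonspecific.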

hERG (KCNH2) = hERG (KCNH2) (Homo sapiens, UniProt Q12809); assay: in vitro
[5] = AUC (0 to 24 hrs) in monkey at 3 mg/kg, po; type: ADME, organism-based, Macaca mulatta; set-up: time < 24 hr, dose 3 mg/kg, route oral; details: rhesus monkey, plasma
Method in brief: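 Monkeys dosed orally at 3 mg/kg. AUC calculated over 0–24 h.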

[6] = Cmax in rat; type: ADME, organism-based; details: in vivo
Method in brief: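 Rats dosed orally at 10 mg/kg. Cmax taken from the plasma profile.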

[7] = Cmax in monkey; type: ADME, organism-based, Macaca mulatta; details: rhesus monkey, in vivo
Method in brief: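 Monkeys dosed orally at 3 mg/kg. Cmax taken from the plasma profile.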

in vivo [8] = details: ICR, mouse, brain/plasma, po, 30 mg/kg
Mus musculus [9] = assay: Ex vivo displacement of [3H]N-alpha-methylhistamine from histamine H3 receptor in ICR mouse at 10 mg/kg, po by receptor occupancy assay relative to control
Histamine H3 receptor [10] = target: Histamine H3 receptor (Cavia porcellus, UniProt Q9JI35); assay: Antagonist activity at guinea pig jejunum histamine H3 receptor by electric field stimulation assay; type: functional, tissue-based; details: read-out: pA2 (converted)
Sequence of Histamine H3 receptor (Cavia porcellus, UniProt Q9JI35) (Q9JI35 whole entry): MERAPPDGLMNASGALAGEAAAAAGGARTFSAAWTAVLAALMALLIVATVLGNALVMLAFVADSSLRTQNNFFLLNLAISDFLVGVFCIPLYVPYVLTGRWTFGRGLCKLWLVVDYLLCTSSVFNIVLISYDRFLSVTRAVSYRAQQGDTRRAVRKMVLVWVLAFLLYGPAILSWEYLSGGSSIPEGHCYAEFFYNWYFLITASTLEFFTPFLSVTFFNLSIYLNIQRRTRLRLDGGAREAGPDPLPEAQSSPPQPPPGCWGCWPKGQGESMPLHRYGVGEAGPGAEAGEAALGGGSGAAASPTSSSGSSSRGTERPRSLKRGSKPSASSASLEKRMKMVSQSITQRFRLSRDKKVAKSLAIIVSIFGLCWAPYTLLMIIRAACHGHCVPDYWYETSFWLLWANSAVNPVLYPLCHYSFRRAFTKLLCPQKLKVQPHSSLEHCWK

Sequence of hERG (KCNH2) (Q12809 whole entry): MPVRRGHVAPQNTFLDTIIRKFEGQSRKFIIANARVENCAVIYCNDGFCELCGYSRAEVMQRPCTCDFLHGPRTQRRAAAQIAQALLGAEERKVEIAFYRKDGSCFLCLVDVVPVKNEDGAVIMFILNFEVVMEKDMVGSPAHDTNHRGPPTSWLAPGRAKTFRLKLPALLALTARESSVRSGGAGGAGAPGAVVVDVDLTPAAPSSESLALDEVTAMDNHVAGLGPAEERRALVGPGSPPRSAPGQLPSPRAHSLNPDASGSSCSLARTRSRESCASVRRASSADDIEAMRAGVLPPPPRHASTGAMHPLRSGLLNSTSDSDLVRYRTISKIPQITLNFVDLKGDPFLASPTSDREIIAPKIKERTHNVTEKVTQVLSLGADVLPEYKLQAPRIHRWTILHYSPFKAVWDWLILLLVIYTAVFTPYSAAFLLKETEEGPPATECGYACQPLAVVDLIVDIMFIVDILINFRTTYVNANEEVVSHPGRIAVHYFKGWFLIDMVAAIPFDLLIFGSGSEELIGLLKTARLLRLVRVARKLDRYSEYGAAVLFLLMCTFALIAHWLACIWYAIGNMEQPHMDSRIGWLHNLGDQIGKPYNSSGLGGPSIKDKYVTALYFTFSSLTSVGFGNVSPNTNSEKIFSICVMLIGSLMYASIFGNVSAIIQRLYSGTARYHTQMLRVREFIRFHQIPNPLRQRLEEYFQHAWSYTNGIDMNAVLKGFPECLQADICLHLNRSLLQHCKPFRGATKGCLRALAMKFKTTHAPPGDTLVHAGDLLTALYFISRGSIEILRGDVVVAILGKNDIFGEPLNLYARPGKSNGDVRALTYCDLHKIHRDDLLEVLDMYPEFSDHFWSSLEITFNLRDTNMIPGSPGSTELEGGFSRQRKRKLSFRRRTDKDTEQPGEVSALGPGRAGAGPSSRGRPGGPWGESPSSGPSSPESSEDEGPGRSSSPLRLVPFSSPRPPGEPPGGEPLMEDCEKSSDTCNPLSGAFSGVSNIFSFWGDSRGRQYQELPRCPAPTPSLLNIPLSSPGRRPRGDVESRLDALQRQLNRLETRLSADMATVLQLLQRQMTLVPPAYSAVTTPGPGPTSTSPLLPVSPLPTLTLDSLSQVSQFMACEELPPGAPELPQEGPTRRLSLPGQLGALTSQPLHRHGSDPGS
Sequence of Histamine H3 receptor (Homo sapiens, UniProt Q9Y5N1) (Q9Y5N1 whole entry): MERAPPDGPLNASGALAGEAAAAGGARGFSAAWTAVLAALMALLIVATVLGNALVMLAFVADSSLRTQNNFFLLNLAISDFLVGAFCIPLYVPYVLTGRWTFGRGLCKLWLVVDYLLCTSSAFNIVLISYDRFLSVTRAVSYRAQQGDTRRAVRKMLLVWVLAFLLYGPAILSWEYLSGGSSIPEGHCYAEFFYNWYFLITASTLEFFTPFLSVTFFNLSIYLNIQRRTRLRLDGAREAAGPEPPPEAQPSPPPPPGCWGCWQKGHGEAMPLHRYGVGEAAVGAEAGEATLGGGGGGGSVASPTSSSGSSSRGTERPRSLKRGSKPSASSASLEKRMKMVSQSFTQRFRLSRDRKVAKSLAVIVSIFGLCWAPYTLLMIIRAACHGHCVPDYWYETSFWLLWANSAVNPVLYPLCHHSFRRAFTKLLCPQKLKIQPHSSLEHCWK
Sequence of Histamine H3 receptor (Mus musculus, UniProt P58406) (P58406 whole entry): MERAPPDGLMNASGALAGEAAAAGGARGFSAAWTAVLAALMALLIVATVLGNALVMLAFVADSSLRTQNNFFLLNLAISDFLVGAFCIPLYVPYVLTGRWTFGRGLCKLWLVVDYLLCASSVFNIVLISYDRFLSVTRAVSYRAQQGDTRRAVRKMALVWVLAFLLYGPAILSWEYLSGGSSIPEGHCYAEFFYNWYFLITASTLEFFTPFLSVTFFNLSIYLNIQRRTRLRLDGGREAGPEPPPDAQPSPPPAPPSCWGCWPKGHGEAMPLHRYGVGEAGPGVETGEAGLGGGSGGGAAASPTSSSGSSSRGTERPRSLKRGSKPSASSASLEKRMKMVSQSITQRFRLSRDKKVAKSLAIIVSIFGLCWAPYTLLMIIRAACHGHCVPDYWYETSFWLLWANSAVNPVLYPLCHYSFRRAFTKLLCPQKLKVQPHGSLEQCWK

- Ki (Histamine H3 receptor [1]): 139 nM
Structure (SMILES): c1cnc2nc(N3CCC(N4CCCCC4)CC3)sc2c1

- AUC(0-t) at 6 h (in vivo [2]): 339 ng·h/mL
Structure (SMILES): N#Cc1cc(-c2cnc3nc(N4CCC(N5CCCCC5)CC4)sc3c2)ccc1F

- Ki (Histamine H3 receptor [1]): 59 nM
Structure (SMILES): Oc1ccc(-c2cnc3nc(N4CCC(N5CCCCC5)CC4)sc3c2)cc1

- Ki (Histamine H3 receptor [1]): 33 nM
Structure (SMILES): CC(=O)c1cccc(-c2cnc3nc(N4CCC(N5CCCCC5)CC4)sc3c2)c1

- Ki (Histamine H3 receptor [1]): 213 nM
Structure (SMILES): Oc1ccc(-c2cc3sc(N4CCC(N5CCCCC5)CC4)nc3cn2)cc1

- Ki (Histamine H3 receptor [3]): 20 nM
Structure (SMILES): CC(=O)Nc1ccc(-c2cnc3nc(N4CCC(N5CCCCC5)CC4)sc3c2)cn1
- Activity (Mus musculus [4]): 45%
- inhibition at 10 µM (hERG (KCNH2)): 20%

- Ki (Histamine H3 receptor [3]): 89 nM
- AUC(0-t) at 24 h [5]: 624 ng·h/mL
- Cmax [6]: 234 ng/mL
- Cmax [7]: 33 ng/mL
- AUC(0-t) at 6 h (in vivo [2]): 1070 ng·h/mL
Structure (SMILES): Fc1ccc(-c2cc3sc(N4CCC(N5CCCCC5)CC4)nc3cn2)cn1
- Activity (Mus musculus [4]): 95%

- Ki (Histamine H3 receptor [1]): 125 nM
Structure (SMILES): Clc1cnc2nc(N3CCC(N4CCCCC4)CC3)sc2c1

- Ki (Histamine H3 receptor [3]): 66 nM
Structure (SMILES): c1ncc(-c2cnc3nc(N4CCC(N5CCCCC5)CC4)sc3c2)cn1
- Activity (Mus musculus [4]): 0%
- inhibition at 10 µM (hERG (KCNH2)): 30%

- Ki (Histamine H3 receptor [1]): 80 nM
Structure (SMILES): CC(=O)c1cccc(-c2cc3sc(N4CCC(N5CCCCC5)CC4)nc3cn2)c1

Structure (SMILES): Nc1ccc(-c2cnc3nc(N4CCC(N5CCCCC5)CC4)sc3c2)cn1
- Activity (Mus musculus [4]): 3%

- Ki (Histamine H3 receptor [1]): 1700 nM
Structure (SMILES): Clc1ccc2nc(N3CCC(N4CCCCC4)CC3)sc2n1

Structure (SMILES): Fc1ncccc1-c1cc2sc(N3CCC(N4CCCCC4)CC3)nc2cn1
- inhibition at 10 µM (hERG (KCNH2)): 88%

Structure (SMILES): Clc1cc2sc(N3CCC(N4CCCCC4)CC3)nc2cn1
- Ki (Histamine H3 receptor [3]): 75 nM
- AUC(0-t) at 6 h (in vivo [2]): 56 ng·h/mL
- Kp at 96 h (in vivo [8]): 4.52
- inhibition at 10 µM (hERG (KCNH2)): 59%
- Activity (Mus musculus [9]): 80%

- Ki (Histamine H3 receptor [3]): 20 nM
Structure (SMILES): Oc1ccc(-c2cc3sc(N4CCC(N5CCCCC5)CC4)nc3cn2)cn1
- Activity (Mus musculus [4]): 1%

- Ki (Histamine H3 receptor [1]): 126 nM
Structure (SMILES): N#Cc1ccc(-c2cc3sc(N4CCC(N5CCCCC5)CC4)nc3cn2)cc1

- Ki (Histamine H3 receptor [1]): 141 nM
Structure (SMILES): Brc1cnc2nc(N3CCC(N4CCCCC4)CC3)sc2c1

- Ki (Histamine H3 receptor [1]): 35 nM
Structure (SMILES): N#Cc1cc2sc(N3CCC(N4CCCCC4)CC3)nc2cn1

- Ki (Histamine H3 receptor [1]): 140 nM
Structure (SMILES): COc1cccc(-c2cnc3nc(N4CCC(N5CCCCC5)CC4)sc3c2)c1

- Ki (Histamine H3 receptor [1]): 79 nM
Structure (SMILES): Nc1cnc2nc(N3CCC(N4CCCCC4)CC3)sc2c1

Structure (SMILES): CCCN1CCN(c2nc3cnccc3s2)CC1
- Kb (Histamine H3 receptor [10]): 56.2 nM

- Ki (Histamine H3 receptor [1]): 230 nM
Structure (SMILES): COc1cccc(-c2cc3sc(N4CCC(N5CCCCC5)CC4)nc3cn2)c1

- Ki (Histamine H3 receptor [1]): 31 nM
Structure (SMILES): CC(=O)Nc1cnc2nc(N3CCC(N4CCCCC4)CC3)sc2c1

Structure (SMILES): COc1cc(-c2cc3sc(N4CCC(N5CCCCC5)CC4)nc3cn2)ccn1
- inhibition at 10 µM (hERG (KCNH2)): 91%

- Ki (Histamine H3 receptor [1]): 53 nM
Structure (SMILES): CC(=O)Nc1cc2sc(N3CCC(N4CCCCC4)CC3)nc2cn1

Structure (SMILES): Fc1cc(-c2cc3sc(N4CCC(N5CCCCC5)CC4)nc3cn2)ccn1
- inhibition at 10 µM (hERG (KCNH2)): 85%

- Ki (Histamine H3 receptor [1]): 36 nM
Structure (SMILES): N#Cc1cnc2nc(N3CCC(N4CCCCC4)CC3)sc2c1

Structure (SMILES): Nc1cnc(-c2cnc3nc(N4CCC(N5CCCCC5)CC4)sc3c2)cn1
- inhibition at 10 µM (hERG (KCNH2)): 20%

- Ki (Histamine H3 receptor [1]): 46 nM
Structure (SMILES): N#Cc1cc(-c2cc3sc(N4CCC(N5CCCCC5)CC4)nc3cn2)ccc1F

- Ki (Histamine H3 receptor [1]): 128 nM
Structure (SMILES): c1cc2sc(N3CCC(N4CCCCC4)CC3)nc2cn1

- Ki (Histamine H3 receptor [1]): 73 nM
Structure (SMILES): Nc1cc2sc(N3CCC(N4CCCCC4)CC3)nc2cn1

Structure (SMILES): COc1cc(-c2cnc3nc(N4CCC(N5CCCCC5)CC4)sc3c2)ccn1
- inhibition at 10 µM (hERG (KCNH2)): 98%
